Consider 167 variants from the RNAGym collection of RNA variant scans (doi:10.1126/science.aae0568).

The chains are these.
B1: tRNA (parent)
chain: GUUCCGUUGGCGUAAUGGUAACGCGUCUCCCUCCUAAGGAGAAGACUGCGGGUUCGAGUCCCGUACGGAACG

This sample holds only a part of the variants without activity. Some results are limits rather than exact numbers.

In the series the parent is B1. Briefly: yeast fitness relative to wild type (ratio to wild type); higher = fitter; tRNA-Arg(CCU), competitive growth, 37 C, YPD. An outline of the steps: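 Changes in genotype frequencies gave Darwinian fitness relative to wild type. Frequencies were read by 100-nucleotide paired-end sequencing of gene amplicons before and after pooled Saccharomyces cerevisiae strains, carrying tRNA-Arg(CCU) gene variants at the native locus, were competed in YPD at 37°C for 24 hours in six replicates. A genotype was kept only with ≥ 100 starting reads, and estimates < 0.5 were set to 0.5.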
Turning to A45G C55A G56A G67A, the yeast fitness was not above 0.5.
For C46U C61U G67A the value was 0.535; for C46U C49G, 0.997; for A45U C61U, 0.974.
The figure for A45G C62A A69C is 0.595; for C46G C49A G68C A69G it is not above 0.5.
For A45U C62U C66U the value was 0.704.
As to C46G C49A U54C G58C, the yeast fitness is not above 0.5.
For the variant A45U G50A, the yeast fitness came to 1.01.
In the case of A45G G48C G56A, the yeast fitness stood at 0.968.
A45G C49G A65U: the yeast fitness was determined as 0.56.
The figure for A45U G56C is 0.714; for A45U C49U U64A it is 0.571.
For the variant C46A U47G C49A G52A G58C U64G A65G, the yeast fitness was not above 0.5.
For C46G C49G C62A the value was 0.61; for C46U C62U, 1.
As to C46U C62A, the yeast fitness came to 0.684.
Turning to C46G A69C, the yeast fitness came to 0.972.
The figure for C46G A69U is 1.03; for C46G U54A C62U it is not above 0.5.
In the case of C46U G63C, the yeast fitness was determined as 0.753.
For A45U C61G C66U the value was 0.53; for A45U U59G, 0.66.
For A45U U59C the value was 0.897; for A45U G68A A70C, 0.641.
The figure for C46U A69U is 1.03; for C46U A69C it is 0.976.
On to C46G C55G A69G, for which the yeast fitness is not above 0.5.
For C46A C62U A69C the value was 0.69.
With C46A U59G, the yeast fitness was found to be 1.06.
For C46A U59C the value was 0.898; for C46A U64G, 0.82; for A45U G51C G68A, not above 0.5.
In the case of A45G U47C, the yeast fitness was found to be 1.01.
For C46G U59C the value was 1.05; for A45U C60U G68A, 0.575; for C46A G52A, 0.816.
For C46G C62G A69G the value was 0.733.
The figure for C46A C49A A70C is not above 0.5; for C46U C61G C66U A69U it is not above 0.5.
As for C46G G51C, the yeast fitness is 0.591.
For C46G G51A the value was 0.766; for C46A U53A, 0.738; for C46U C61G A70C, not above 0.5.
The figure for C46G C55G is 0.722; for C46A G56A C61A it is 0.603.
For A45U G50A C55G A70U the value was not above 0.5; for A45G U54C, 0.774.
Consider A45U C55U C62A, for which the yeast fitness is not above 0.5.
The figure for A45U G67A is 0.767; for A45U C62G A65G it is 0.913.
For the variant A45G G58A C60U, the yeast fitness came to 0.584.
For A45G G68C the value was 0.695; for C46A C49A C61A, not above 0.5; for A45U U54C U64A A69U, not above 0.5.
For C46A A57G G68A the value was 0.605; for C46G A57C G58A G67A, not above 0.5; for C46A C49U, 0.958.
For C46A C49G the value was 0.746; for A45G G56A, 1.1; for C46U C61A G67A, 0.568.
With C46U C66G, the yeast fitness was found to be 0.949.
The figure for C46U C66A is 0.853; for A45U G50U G68C A69U it is not above 0.5.
The figure for C46G C49U A65U A69C is not above 0.5; for A45G G48A G56C C60G it is not above 0.5.
For A45G C55U C61G A69C the value was not above 0.5.
For C46U C49G G51C C66G, the yeast fitness was not above 0.5.
Turning to C46G C66U, the yeast fitness amounted to 0.928.
C46G C66G: the yeast fitness amounted to 0.986.
For C46G G56A A57C C61U the value was 0.575.
For A45G G67C the value was 0.872.
For A45G G67A the value was 0.961.
On to C46A C55A A65C, for which the yeast fitness was found to be 0.533.
As for C46U C55A, the yeast fitness is 0.587.
For C46A G63A G67A the value was 0.552.
With C46G C61G C62A, the yeast fitness is not above 0.5.
The figure for C46U C60A A69U is 0.57.
With A45U A57G, the yeast fitness amounted to 0.917.
The figure for C46U G52A U59C is 0.631; for C46G C60A it is 0.576; for C46U A65U it is 0.883.
Consider C46U A57U, for which the yeast fitness came out at 1.
For A45U C49A the value was 0.57; for A45U C62U, 1.07; for A45U C62G, 0.837.
For C46A G58A the value was 0.837; for C46G U59C G68C, not above 0.5; for A45U C66G, 0.617.
For C46A G48C the value was 0.924; for A45U U47A C60G, not above 0.5; for C46A A57C C60A, not above 0.5.
Take A45G C49U C55G C61G: the yeast fitness turned out to be 0.732.
As for A45G G58A U64A, the yeast fitness was found to be 0.71.
The figure for A45G G51A G67A is 0.601; for A45U U53C it is 0.793; for A45U C46U U53C it is 0.574.
For C46A C62U the value was 1.02; for C46U C49A A65U, 0.554.
For A45U C46G G63A the value was not above 0.5.
As to A45G C49U A69U, the yeast fitness worked out at 1.04.
For A45U C46U the value was 1.09.
As to A45U C46A G63A, the yeast fitness is 1.06.
On to C46G G67C, for which the yeast fitness stood at 0.86.
For C46G G67A the value was 0.912; for A45U A65G G68A, 0.73; for C46A A65C, 0.973.
With C46A A65U, the yeast fitness amounted to 0.843.
For A45U A57U U59G U64G the value was not above 0.5; for C46U A57C U64C, not above 0.5.
For A45U G50A G63A G68C A69U the value was not above 0.5; for C46G C49A G67A, 0.606.
For C46G C49A G67C the value was not above 0.5; for A45U U53G G67A, not above 0.5.
A45U G48C: the yeast fitness was found to be 0.857.
The figure for C46U G50A C61U is 0.749.
For C46G G51C A70C the value was not above 0.5.
For C46U C49G G68A the value was 0.64.
Take C46U G58C C60A: the yeast fitness was 0.637.
With C46G G48C U64G, the yeast fitness is not above 0.5.
For C46A G67A the value was 0.88.
For A45G C61A A65U the value was not above 0.5; for C46U G56C A69U, 0.54.
For C46U C49A C60A A70C the value was not above 0.5; for C46A U47A, 1.04.
Regarding C46G G63C G67A A70G, the yeast fitness is not above 0.5.
The figure for C46U G50C C55A G63A C66U is not above 0.5; for C46G G52A C66U it is 0.631.
The figure for A45U G48C A57C G67U is not above 0.5.
For C46U A70C the value was 0.976; for C46U G50A G56C C62A C66U, 0.582.
As for C46G A57C, the yeast fitness was determined as 0.61.
The figure for C46G A57U is 0.907.
The figure for C46G C60A G67U is 0.536; for C46A G63C it is 0.995.
In the case of A45G C61G A65C A70U, the yeast fitness was not above 0.5.
For C46A G68A A70C the value was 1.11; for C46U C49U U53C, 0.703.
Take C46G C61G A65C: the yeast fitness was found to be 0.574.
For C46U G63A A69C the value was 0.833.
On to A45U C62U G63C, for which the yeast fitness is not above 0.5.
For C46U A69U A70G the value was 0.761.
The figure for A45U U53C G67A A69C is 0.635; for A45G C60U it is 0.743.
As for A45G C60G, the yeast fitness is 0.821.
The figure for A45G G50C U54A G67A is 0.803.
For C46G U53A A65C the value was not above 0.5; for C46A G48C U59G, 0.534.
The figure for C46A G48A U64G is 0.951; for C46G U59G C61G it is not above 0.5; for A45U A65G A70C it is 0.754.
Take C46G G48C A65U G68A: the yeast fitness was not above 0.5.
For C46A C49G C55U the value was 0.563; for C46U C61A, 0.83.
For C46U C61U the value was 0.956.
The figure for A45U G68A is 0.926; for A45U G68U it is 0.836; for A45U G68C it is 0.66.
Regarding C46G A65C, the yeast fitness is 0.97.
As to C46G A65U, the yeast fitness came to 0.992.
The figure for C46G A65G is 0.897.
For A45U G52C the value was 0.642; for A45U G56A A69C, 0.766; for C46G G48C, 1.02.
The figure for A45U G52A U64C A69U is not above 0.5.
C46A U64A A65C: the yeast fitness amounted to 0.978.
The figure for C46U G48A C55U U59A is not above 0.5.
